Laboratory results: paper PMC2834294 (Chemistry & biology, 2010)

Key:
Format in all cases: cell-based
TRPML3 [1] = molecular target: T1, TRPML3 (Homo sapiens, UniProt Q8TDD5); details: HEK293, read-out: Max % Activation (TRPML3)
T1 sequence (Q8TDD5 1-553): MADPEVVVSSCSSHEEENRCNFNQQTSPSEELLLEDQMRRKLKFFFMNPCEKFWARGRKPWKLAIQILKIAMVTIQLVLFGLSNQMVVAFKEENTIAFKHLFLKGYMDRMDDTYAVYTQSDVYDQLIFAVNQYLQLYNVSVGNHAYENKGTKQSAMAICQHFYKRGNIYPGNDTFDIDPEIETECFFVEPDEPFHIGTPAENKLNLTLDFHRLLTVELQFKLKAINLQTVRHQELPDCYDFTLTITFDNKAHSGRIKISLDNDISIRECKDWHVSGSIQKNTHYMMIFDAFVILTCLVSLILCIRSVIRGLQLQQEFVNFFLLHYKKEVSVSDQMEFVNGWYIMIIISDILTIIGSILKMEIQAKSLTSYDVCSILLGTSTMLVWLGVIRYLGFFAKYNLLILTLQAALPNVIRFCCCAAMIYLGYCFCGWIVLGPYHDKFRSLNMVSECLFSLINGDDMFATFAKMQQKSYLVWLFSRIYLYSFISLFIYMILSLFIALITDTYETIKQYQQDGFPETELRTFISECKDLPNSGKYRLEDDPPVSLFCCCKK
Method in brief: (§1)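 HEK293 lines stably expressed YFP-fused human TRPML3 or zebrafish TRPN1 (G418 0.8 mg/ml, twice subcloned) and were plated at 1,500 cells/well for 23 h at 37 °C. After Fluo-8 loading (1 h 37 °C, 30 min RT), a 5 s basal read and 120 s post-addition read were taken. Max/basal ratios were normalized to DMSO and carbachol (87 µM).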

danio rerio TRPN1 = danio rerio TRPN1 (Danio rerio, UniProt Q7T1G6)
danio rerio TRPN1, sequence (Q7T1G6 1-1614): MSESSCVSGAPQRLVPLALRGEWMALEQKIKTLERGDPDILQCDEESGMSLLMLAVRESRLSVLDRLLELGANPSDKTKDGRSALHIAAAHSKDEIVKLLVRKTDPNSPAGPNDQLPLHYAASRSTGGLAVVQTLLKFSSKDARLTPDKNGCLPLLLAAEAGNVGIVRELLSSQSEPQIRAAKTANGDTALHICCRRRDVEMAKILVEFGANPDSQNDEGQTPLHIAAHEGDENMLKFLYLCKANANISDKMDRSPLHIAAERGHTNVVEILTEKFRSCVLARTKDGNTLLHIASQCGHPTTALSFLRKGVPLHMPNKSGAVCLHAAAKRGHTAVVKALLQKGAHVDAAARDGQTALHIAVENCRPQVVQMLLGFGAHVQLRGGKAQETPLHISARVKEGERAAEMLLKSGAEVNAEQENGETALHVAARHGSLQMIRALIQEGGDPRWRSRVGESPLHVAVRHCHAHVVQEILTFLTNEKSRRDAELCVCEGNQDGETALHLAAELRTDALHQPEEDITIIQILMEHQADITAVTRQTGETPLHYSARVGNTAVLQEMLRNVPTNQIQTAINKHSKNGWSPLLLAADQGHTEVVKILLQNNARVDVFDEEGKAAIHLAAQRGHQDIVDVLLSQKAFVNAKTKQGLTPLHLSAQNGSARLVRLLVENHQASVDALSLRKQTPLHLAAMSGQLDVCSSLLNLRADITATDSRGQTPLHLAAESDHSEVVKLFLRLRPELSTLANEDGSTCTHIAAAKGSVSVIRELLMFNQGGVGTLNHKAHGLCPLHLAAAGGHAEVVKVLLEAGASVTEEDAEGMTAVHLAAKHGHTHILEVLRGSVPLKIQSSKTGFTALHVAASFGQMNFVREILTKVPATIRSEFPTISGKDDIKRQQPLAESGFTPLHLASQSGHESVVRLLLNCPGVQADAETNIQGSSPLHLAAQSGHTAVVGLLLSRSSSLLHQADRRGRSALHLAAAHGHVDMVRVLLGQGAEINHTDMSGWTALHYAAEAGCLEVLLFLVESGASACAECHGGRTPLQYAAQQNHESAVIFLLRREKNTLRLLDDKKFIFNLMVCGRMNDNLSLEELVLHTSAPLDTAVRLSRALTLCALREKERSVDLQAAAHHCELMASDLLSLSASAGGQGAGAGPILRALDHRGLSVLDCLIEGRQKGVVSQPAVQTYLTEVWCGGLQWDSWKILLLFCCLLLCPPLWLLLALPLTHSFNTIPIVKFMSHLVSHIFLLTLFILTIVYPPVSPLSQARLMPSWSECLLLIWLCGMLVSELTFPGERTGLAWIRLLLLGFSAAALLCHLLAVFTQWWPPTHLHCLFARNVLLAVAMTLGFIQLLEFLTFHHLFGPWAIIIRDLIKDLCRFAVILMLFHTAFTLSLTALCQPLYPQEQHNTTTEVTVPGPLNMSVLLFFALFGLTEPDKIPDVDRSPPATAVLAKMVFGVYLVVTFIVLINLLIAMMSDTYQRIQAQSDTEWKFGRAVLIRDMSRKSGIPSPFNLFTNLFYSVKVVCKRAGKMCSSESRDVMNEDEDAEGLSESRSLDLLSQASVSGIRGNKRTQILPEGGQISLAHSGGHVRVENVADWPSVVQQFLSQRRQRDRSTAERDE
Method in brief: as §1

TRPML2 = molecular target: T2, TRPML2 (Homo sapiens, UniProt Q8IZK6); experiment: Fura-2 calcium imaging, HEK293 cells expressing TRPML2; details: 10 µM
T2 sequence (Q8IZK6 1-566): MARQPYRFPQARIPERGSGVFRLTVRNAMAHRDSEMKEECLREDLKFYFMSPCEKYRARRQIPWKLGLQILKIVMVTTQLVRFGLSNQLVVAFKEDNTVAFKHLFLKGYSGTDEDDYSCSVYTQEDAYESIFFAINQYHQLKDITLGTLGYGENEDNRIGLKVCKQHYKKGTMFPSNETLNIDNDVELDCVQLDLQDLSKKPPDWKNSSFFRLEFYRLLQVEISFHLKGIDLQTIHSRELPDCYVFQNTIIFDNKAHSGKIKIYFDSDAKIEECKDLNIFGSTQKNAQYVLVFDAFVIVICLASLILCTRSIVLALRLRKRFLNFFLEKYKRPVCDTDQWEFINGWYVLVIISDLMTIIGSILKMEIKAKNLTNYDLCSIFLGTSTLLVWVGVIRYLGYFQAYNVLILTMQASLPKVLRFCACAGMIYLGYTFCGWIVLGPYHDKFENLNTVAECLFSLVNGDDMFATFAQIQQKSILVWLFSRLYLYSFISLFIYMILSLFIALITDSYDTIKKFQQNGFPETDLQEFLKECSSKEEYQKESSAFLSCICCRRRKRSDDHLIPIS
Method in brief: (§2)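 HEK293 cells were transiently transfected (Genejammer) with the human channel construct or YFP control and measured 24 h later. Cells on glass coverslips were loaded with 4 µM fura-2-AM in bath solution (mM: 138 NaCl, 6 KCl, 2 MgCl2, 2 CaCl2, 10 HEPES, 5.5 D-glucose; pH 7.4). Compounds were applied at 10 µM and the F340/F380 ratio recorded. Values are mean ± SEM, n≥3.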

TRPML1(NC) = TRPML1(NC) (Homo sapiens, UniProt Q9GZU1); experiment: Fura-2 calcium imaging, HEK293 cells expressing TRPML1; details: 10 µM, plasma membrane-localized TRPML1 variant
TRPML1(NC), sequence (Q9GZU1 17-572 limits assumed): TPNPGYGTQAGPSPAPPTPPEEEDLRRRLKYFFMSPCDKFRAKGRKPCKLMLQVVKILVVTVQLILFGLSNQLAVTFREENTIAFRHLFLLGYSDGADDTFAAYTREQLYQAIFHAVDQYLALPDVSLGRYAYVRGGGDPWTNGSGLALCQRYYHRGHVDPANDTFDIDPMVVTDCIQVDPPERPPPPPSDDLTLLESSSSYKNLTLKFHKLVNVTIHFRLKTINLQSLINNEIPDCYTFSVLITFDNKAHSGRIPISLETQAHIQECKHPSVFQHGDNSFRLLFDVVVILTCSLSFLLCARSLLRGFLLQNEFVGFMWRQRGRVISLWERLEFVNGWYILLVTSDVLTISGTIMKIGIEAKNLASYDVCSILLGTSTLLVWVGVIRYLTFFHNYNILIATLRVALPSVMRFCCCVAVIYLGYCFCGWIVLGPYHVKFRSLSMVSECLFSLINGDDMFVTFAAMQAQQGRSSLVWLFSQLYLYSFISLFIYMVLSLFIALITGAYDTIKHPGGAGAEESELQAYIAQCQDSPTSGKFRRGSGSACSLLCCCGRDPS
Method in brief: as §2

[2] = system: TRPM2, TRPV2, TRPC3, TRPN1, TRPA1; experiment: Fura-2 calcium imaging selectivity, HEK293 cells expressing other TRP channels
Method in brief: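 HEK293 cells were transiently transfected (Genejammer) with expression vectors for each TRP channel and measured 24 h later. Cells on coverslips were loaded with 4 μM fura-2-AM in bath solution (mM: 138 NaCl, 6 KCl, 2 MgCl₂, 2 CaCl₂, 10 HEPES, 5.5 D-glucose, pH 7.4). [Ca²⁺]i increases to 10 µM test compound were imaged on a monochromator-based system.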

TRPML3 [3] = system: TRPML3
Method in brief: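 Whole-cell recordings used HEK293 cells expressing TRPML3 with 100% series-resistance compensation. Pipette solution (mM): 140 CsCl, 10 HEPES, 3 ATP-Na, 1 BAPTA, 2 MgCl2; pH 7.2. Compound at 10 µM was perfused in endolymph-like solution (mM: 2 NaCl, 150 KCl, 0.25 CaCl2, 10 HEPES, 10 glucose; pH 7.4) or in standard bath. Inward current at −80 mV was normalized to capacitance.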

[4] = system: primary human epidermal melanocytes; experiment: Calcium imaging in primary human epidermal melanocytes; details: concentrations up-to 100 µM; SN-2 at 30 µM and 100 µM
Method in brief: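 Primary neonatal human epidermal melanocytes were cultured in medium 254 with HMGS at 37 °C and 5% CO2. Intracellular Ca2+ was imaged after applying compounds at 100 µM, with one compound also at 30 µM. Data are mean ± SEM from more than 3 independent experiments of 20–30 cells each.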

TRPML3 [5] = molecular target: T1, TRPML3; experiment: Whole-cell patch-clamp with intracellular application
[6] = molecular target: T3, TRPML3 coexpressed with TRPML1 (Homo sapiens, UniProt Q8TDD5); experiment: Calcium imaging, HEK293 cells coexpressing TRPML3 with TRPML1; details: 10 µM
T3 sequence (Q8TDD5 1-553): T1 sequence (Q8TDD5 1-553)
Method in brief: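 Human TRPML3 and TRPML1 were transiently coexpressed in HEK293 cells (Genejammer) and imaged 24 h post-transfection. Cells on glass coverslips were loaded with 4 μM fura-2-AM in bath solution (mM: 138 NaCl, 6 KCl, 2 MgCl₂, 2 CaCl₂, 10 HEPES, 5.5 D-glucose, pH 7.4) and read on a monochromator imaging system. Test compound was 10 μM. Mean ± SEM, n≥3 independent experiments, 20–30 cells each.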

[7] = molecular target: T4, TRPML3 coexpressed with dynamin (Homo sapiens, UniProt Q8TDD5); experiment: Calcium imaging, HEK293 cells coexpressing wild type dynamin with TRPML3; details: compared to control experiments
T4 sequence (Q8TDD5 1-553): T1 sequence (Q8TDD5 1-553)
Method in brief: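 HEK293 cells were transiently cotransfected (Genejammer) with wild-type dynamin and TRPML3 and imaged 24 h later. Cells on glass coverslips were loaded with 4 µM fura-2-AM in bath solution (mM: 138 NaCl, 6 KCl, 2 MgCl2, 2 CaCl2, 10 HEPES, 5.5 D-glucose; pH 7.4). Responses to activators were compared with control transfections.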

Emax (TRPML3 [1]): 149 ± 11% | EC50 (danio rerio TRPN1): > 29.9 µM | Emax (danio rerio TRPN1; HEK293, read-out: Max % Activation (Control)): 3 ± 1% | response in HEK293 cells expressing TRPML2 (TRPML2): did not show any activity | activation of mutant TRPML1(NC) isoform (TRPML1(NC)): did not show any activity | cell membrane permeability (TRPML3 [5]; inferred from intracellular infusion experiment): not cell permeant | response when wild type dynamin coexpressed with TRPML3 in HEK293 cells [7]: reduction in response
Compound: Cc1cc(C)c(C2=NOC3C4CCC(C4)C23)c(C)c1 (stereo not shown) [SN-2, 5-mesityl-3-oxa-4-azatricyclo[5.2.1.0∼2,6∼]dec-4-ene]
activation of other TRP channels tested [2]: did not show any activity on other TRP channels | increase in current densities, compound + ELS vs ELS alone or compound in SBS (TRPML3 [3]; 10 µM compound, ELS 2 mM Na+, 150 mM K+): ≤ 10 fold | average current densities, compound + ELS (TRPML3 [3]; 10 µM, at −80 mV): up to 3 nA/pF | [Ca2+]i response in primary human epidermal melanocytes [4]: elicited a stronger response | response to intracellular application (infusion) (TRPML3 [5]; whole-cell, −80 mV): did not elicit a response when infused into the cells | calcium imaging response when TRPML1 was coexpressed with TRPML3 [6]: strong reduction of the calcium imaging responses
